Results published in ChEMBL document CHEMBL4385635, “Styryl quinazolinones and its ethynyl derivatives induce myeloid differentiation” (Bioorg Med Chem Lett, 2019).
Calls of active or inactive are those of the source. No cut-off for these calls is given here.

How the values were obtained:
HL-60 [1] = experiment: Induction of differentiation of human HL60 cells assessed as morphological changes at 10 uM after 7 days by NBT reduction assay; format: functional
In short: (§1)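 HL-60 cells were screened for differentiation by Wright-Giemsa morphology and NBT reduction, and apoptosis was scored alongside. Controls were 0.1% DMSO as vehicle and ATRA at 1 μM as positive. Each result was graded on a semiquantitative scale (−, ±, + to +++).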

HL-60 [2] = experiment: Induction of differentiation of human HL60 cells assessed as morphological changes at 10 uM after 7 days by Wright-Giemsa staining based assay; format: functional; in short: as §1
HL-60 [3] = experiment: Cytotoxicity against human HL60 cells assessed as reduction in cell viability at >3 uM; format: functional, cell-based
HL-60 [4] = experiment: Induction of apoptosis in human HL60 cells at 10 uM after 7 days; format: functional
In short: (§2)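 Apoptosis in compound-treated HL-60 cells was scored semi-quantitatively (− to +++), alongside the differentiation read-outs, against a 0.1% DMSO vehicle control.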

HL-60 [5] = experiment: Induction of differentiation of human HL60 cells assessed as morphological changes at 10 uM after 7 days; format: functional; in short: as §1
HL-60 [6] = experiment: Induction of differentiation of human HL60 cells assessed as morphological changes at 3 uM after 7 days; format: functional, cell-based
In short: (§3)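 HL-60 cells were treated with compound, with 0.1% DMSO as vehicle control. Differentiation was judged by Wright-Giemsa morphology and NBT reduction, each scored semi-quantitatively from − through ± to +++.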

HL-60 [7] = experiment: Cytotoxicity against human HL60 cells assessed as reduction in cell viability at 3 uM; format: functional, cell-based
HL-60 [8] = experiment: Induction of differentiation of human HL60 cells assessed as morphological changes at 1 uM after 7 days by NBT reduction assay; format: functional
In short: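 In compound-treated HL-60 cells, differentiation was read as NBT reduction. Scoring was semi-quantitative (−, ±, + to +++) against a 0.1% DMSO vehicle control.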

HL-60 [9] = experiment: Induction of differentiation of human HL60 cells assessed as increase in CD11b positive cells at 1 uM after 7 days by flow cytometric analysis (reference value: 3.94%); format: functional
In short: (§4)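 HL-60 cells were exposed to compound for 7 days, then stained with APC-conjugated anti-human/mouse CD11b antibody, with rat IgG2b as isotype control. CD11b-positive cells were measured by flow cytometry and reported as percent increase relative to the DMSO vehicle.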

HL-60 [10] = experiment: Induction of differentiation of human HL60 cells assessed as morphological changes at 1 uM after 7 days by Wright-Giemsa staining based assay; format: functional
In short: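 Compound-treated HL-60 cells were stained with Wright-Giemsa and examined for granulocytic morphology. Scoring was semi-quantitative (− to +++) against a 0.1% DMSO vehicle control.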

HL-60 [11] = experiment: Induction of differentiation of human HL60 cells assessed as increase in CEBPA mRNA expression at by QT-PCR analysis; format: functional, cell-based
In short: (§5)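 HL-60 cells were treated and CEBPA and CEBPE mRNA levels were measured by quantitative RT-PCR. Results are expressed as fold increase relative to DMSO-treated cells.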

HL-60 [12] = experiment: Induction of apoptosis in human HL60 cells at 1 uM after 7 days; format: functional; in short: as §2
HL-60 [13] = experiment: Induction of differentiation of human HL60 cells assessed as increase in CEBPA mRNA expression at 1 uM by QT-PCR analysis; format: functional
In short: (§6)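 HL-60 cells were treated with compound over a time course. CEBPA or CEBPE mRNA levels were measured and expressed as fold increase relative to the DMSO vehicle.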

Tubulin = Tubulin (Bos taurus, UniProt Q6B856+Q862L2+Q862F3); experiment: Inhibition of bovine brain tubulin polymerization
L1210 = experiment: Cytotoxicity against mouse L1210 cells assessed as reduction in cell viability after 48 hrs by trypan blue staining-based hemocytometric analysis; format: functional; settings: L1210, 48 h
HL-60 [14] = experiment: Induction of differentiation of human HL60 cells assessed as increase in CEBPE mRNA expression at 10 uM by QT-PCR analysis; format: functional; in short: as §5
HL-60 [15] = experiment: Induction of differentiation of human HL60 cells assessed as increase in CD11b positive cells at 10 uM after 7 days by flow cytometric analysis (reference value: 3.94%); format: functional
HL-60 [16] = experiment: Induction of differentiation of human HL60 cells assessed as increase in CEBPA mRNA expression at 10 uM by QT-PCR analysis; format: functional; in short: as §5
HL-60 [17] = experiment: Induction of differentiation of human HL60 cells assessed as increase in CEBPE mRNA expression at by QT-PCR analysis; format: functional, cell-based; in short: as §6
HL-60 [18] = experiment: Induction of differentiation of human HL60 cells assessed as increase in CD11b positive cells after 7 days by flow cytometric analysis relative to control; format: functional, cell-based; in short: as §4
HL-60 [19] = experiment: Induction of differentiation of human HL60 cells assessed as morphological changes at 1 uM after 7 days; format: functional, cell-based; in short: as §3
HL-60 [20] = experiment: Cytotoxicity against human HL60 cells assessed as reduction in cell viability at 1 uM; format: functional, cell-based
HL-60 [21] = experiment: Induction of differentiation of human HL60 cells assessed as morphological changes at 3 uM after 7 days by Wright-Giemsa staining based assay; format: functional; in short: as §1
HL-60 [22] = experiment: Induction of differentiation of human HL60 cells assessed as increase in CEBPE mRNA expression at 7 uM by QT-PCR analysis; format: functional; in short: as §5
HL-60 [23] = experiment: Induction of differentiation of human HL60 cells assessed as morphological changes at 3 uM after 7 days by NBT reduction assay; format: functional; in short: as §1
HL-60 [24] = experiment: Induction of differentiation of human HL60 cells assessed as increase in CD11b positive cells at 7 uM after 7 days by flow cytometric analysis (reference value: 3.94%); format: functional
HL-60 [25] = experiment: Induction of differentiation of human HL60 cells assessed as increase in CEBPA mRNA expression at 7 uM by QT-PCR analysis; format: functional; in short: as §5
HL-60 [26] = experiment: Induction of apoptosis in human HL60 cells at 3 uM after 7 days; format: functional; in short: as §1
HL-60 [27] = experiment: Induction of differentiation of human HL60 cells assessed as increase in CD11b positive cells at 5 uM after 7 days by flow cytometric analysis (reference value: 3.94%); format: functional
HL-60 [28] = experiment: Induction of differentiation of human HL60 cells assessed as increase in CD11b positive cells at 3 uM after 7 days by flow cytometric analysis (reference value: 3.94%); format: functional
HL-60 [29] = experiment: Induction of differentiation of human HL60 cells assessed as increase in CEBPA mRNA expression at 3 uM by QT-PCR analysis; format: functional; in short: as §5
HL-60 [30] = experiment: Induction of differentiation of human HL60 cells assessed as increase in CEBPE mRNA expression at 3 uM by QT-PCR analysis; format: functional; in short: as §5

O=C(O)c1cccc(-n2c(/C=C/c3ccc([N+](=O)[O-])o3)nc3ccccc3c2=O)c1
Activity (HL-60 [1]): 5 - 30% | Activity (HL-60 [2]): 5 - 30%

Cc1ccc(-n2c(/C=C/c3ccc([N+](=O)[O-])o3)nc3ccsc3c2=O)cc1
Activity (HL-60 [3]): Active | Activity (HL-60 [4]): 5 - 30%

C#Cc1ccc(-n2c(/C=C/c3ccc(O)cc3)nc3ccccc3c2=O)cc1
Activity (HL-60 [5]): 5 - 30% | Activity (HL-60 [1]): 5 - 30% | Activity (HL-60 [4]): 5 - 30% | Activity (HL-60 [2]): 5 - 30%

O=c1c2sccc2nc(/C=C/c2ccc([N+](=O)[O-])o2)n1-c1cccc(Cl)c1
Activity (HL-60 [6]): inactive | Activity (HL-60 [7]): Active | Activity (HL-60 [3]): Active | Activity (HL-60 [4]): 5 - 30%

CC1=C(/C=C/C(C)=C/C=C/C(C)=C/C(=O)O)C(C)(C)CCC1 [TRETINOIN]
Activity (HL-60 [8]): >60% | Activity (HL-60 [9]): 96.4% | Activity (HL-60 [10]): >60% | Activity (HL-60 [11]; TDE = time-dependent effect): Tde | Activity (HL-60 [12]): >60% | fold change (FC) (HL-60 [13]): 3

COc1cc(/C=C/c2nc3ccccc3c(=O)n2-c2c(Cl)cccc2Cl)ccc1O
Activity (HL-60 [4]): 5 - 30%

Oc1nc(/C=C/c2ccccc2)nc2ccc(Cl)cc12
IC50 (Tubulin): 2.5 µM

Cc1cc(-n2c(/C=C/c3ccccc3)nc3ccc(Cl)cc3c2=O)n(-c2ccccc2)n1
IC50 (L1210): 15 µM

COc1ccccc1-n1c(/C=C/c2ccc(O)c(O)c2)nc2ccccc2c1=O
Activity (HL-60 [1]): 5 - 30% | fold change (FC) (HL-60 [14]): 2.1 | Activity (HL-60 [15]): 25.9 - 51.2% | Activity (HL-60 [11]; TDE = time-dependent effect): Tde | Activity (HL-60 [4]): 5 - 30% | Activity (HL-60 [2]): 5 - 30% | fold change (FC) (HL-60 [16]): 1.5

Cc1cc(C#Cc2ccc(C(C)(C)C)cc2)ccc1-n1c(/C=C/c2ccc([N+](=O)[O-])o2)nc2ccccc2c1=O
Activity (HL-60 [17]): inactive | Activity (HL-60 [5]): 5 - 30% | Activity (HL-60 [1]): 5 - 30% | Activity (HL-60 [18]): inactive | Activity (HL-60 [11]): inactive | Activity (HL-60 [4]): 5 - 30% | Activity (HL-60 [2]): 5 - 30%

O=c1c2ccccc2nc(/C=C/c2ccc([N+](=O)[O-])o2)n1-c1ccccc1F
Activity (HL-60 [1]): 30 - 60% | fold change (FC) (HL-60 [14]): 6 | Activity (HL-60 [15]): 59% | Activity (HL-60 [11]; TDE = time-dependent effect): Tde | Activity (HL-60 [4]): >60% | Activity (HL-60 [2]): 30 - 60% | fold change (FC) (HL-60 [16]): 1.8

O=c1c2sccc2nc(/C=C/c2ccc([N+](=O)[O-])o2)n1-c1ccccc1Cl
Activity (HL-60 [1]): 5 - 30% | Activity (HL-60 [18]): inactive | Activity (HL-60 [19]): inactive | Activity (HL-60 [11]): Active | Activity (HL-60 [3]): Active | Activity (HL-60 [4]): 5 - 30% | Activity (HL-60 [20]): Active

O=c1[nH]c(/C=C/c2ccc([N+](=O)[O-])o2)nc2ccsc12
Activity (HL-60 [1]): 5 - 30% | Activity (HL-60 [6]): inactive | Activity (HL-60 [7]): Active | Activity (HL-60 [18]): inactive | Activity (HL-60 [11]): Active | Activity (HL-60 [3]): Active | Activity (HL-60 [4]): 5 - 30%

O=c1c2sccc2nc(/C=C/c2ccc([N+](=O)[O-])o2)n1-c1ccc(Cl)cc1
Activity (HL-60 [6]): inactive | Activity (HL-60 [7]): Active | Activity (HL-60 [3]): Active | Activity (HL-60 [4]): 5 - 30%

COc1ccccc1-n1c(/C=C/c2ccc([N+](=O)[O-])o2)nc2ccc(F)cc2c1=O
Activity (HL-60 [21]): 5 - 30% | fold change (FC) (HL-60 [22]): 2.6 | Activity (HL-60 [23]): 5 - 30% | Activity (HL-60 [24]): 89% | Activity (HL-60 [1]): 30 - 60% | Activity (HL-60 [15]): 94.2% | Activity (HL-60 [11]; TDE = time-dependent effect): Tde | fold change (FC) (HL-60 [25]): 1.6 | Activity (HL-60 [26]): 30 - 60% | Activity (HL-60 [4]): >60% | Activity (HL-60 [2]): 30 - 60%

O=c1c2cc(F)ccc2nc(/C=C/c2ccc([N+](=O)[O-])o2)n1-c1ccccc1
Activity (HL-60 [21]): 30 - 60% | Activity (HL-60 [23]): 30 - 60% | Activity (HL-60 [27]): 68.6% | Activity (HL-60 [28]): 42.2% | fold change (FC) (HL-60 [29]): 2.5 | fold change (FC) (HL-60 [30]): 10.3 | Activity (HL-60 [11]; TDE = time-dependent effect): Tde | Activity (HL-60 [26]): 30 - 60%
